# TRPC4 agonist: TRPC4 (mouse) channel activation | HEK293 TRPC4beta/mu-opioid, Fluo4 calcium fluorescence; hits give high values | B-score at 10 µM | actives 0.49% (n = 310,000);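 active means B-score above 5 SD of library B-scores, and initial fluorescence ratio not above library mean plus 5 SD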;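 further: positive B-score marks a calcium rise read as TRPC4 activation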
#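 Material: TRPC4beta and mu-opioid receptor HEK293 stable cells | Incubation: 45 min room-temperature Fluo4 loading, 110 s read | Detection: Kinetic Fluo4 calcium fluorescence | Measure: Integrated baseline-normalised fluorescence ratio, converted to per-well B score | Benchmarks: Low control buffer alone, high control maximal DAMGO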
# TRPC6 act: mouse TRPC6 channel activation | B-score at 10 µM | HEK293-TRPC6 membrane potential dye fluorescence; hits give high values | actives 0.13% (n = 310,000) | AID 2550;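 active means B-score of the integrated fluorescence ratio above library mean plus 3 SD, and starting fluorescence ratio within library mean plus 5 SD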;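 further: higher score means more depolarization so channel activation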
# Target sequence (Q61143 whole entry, looked up): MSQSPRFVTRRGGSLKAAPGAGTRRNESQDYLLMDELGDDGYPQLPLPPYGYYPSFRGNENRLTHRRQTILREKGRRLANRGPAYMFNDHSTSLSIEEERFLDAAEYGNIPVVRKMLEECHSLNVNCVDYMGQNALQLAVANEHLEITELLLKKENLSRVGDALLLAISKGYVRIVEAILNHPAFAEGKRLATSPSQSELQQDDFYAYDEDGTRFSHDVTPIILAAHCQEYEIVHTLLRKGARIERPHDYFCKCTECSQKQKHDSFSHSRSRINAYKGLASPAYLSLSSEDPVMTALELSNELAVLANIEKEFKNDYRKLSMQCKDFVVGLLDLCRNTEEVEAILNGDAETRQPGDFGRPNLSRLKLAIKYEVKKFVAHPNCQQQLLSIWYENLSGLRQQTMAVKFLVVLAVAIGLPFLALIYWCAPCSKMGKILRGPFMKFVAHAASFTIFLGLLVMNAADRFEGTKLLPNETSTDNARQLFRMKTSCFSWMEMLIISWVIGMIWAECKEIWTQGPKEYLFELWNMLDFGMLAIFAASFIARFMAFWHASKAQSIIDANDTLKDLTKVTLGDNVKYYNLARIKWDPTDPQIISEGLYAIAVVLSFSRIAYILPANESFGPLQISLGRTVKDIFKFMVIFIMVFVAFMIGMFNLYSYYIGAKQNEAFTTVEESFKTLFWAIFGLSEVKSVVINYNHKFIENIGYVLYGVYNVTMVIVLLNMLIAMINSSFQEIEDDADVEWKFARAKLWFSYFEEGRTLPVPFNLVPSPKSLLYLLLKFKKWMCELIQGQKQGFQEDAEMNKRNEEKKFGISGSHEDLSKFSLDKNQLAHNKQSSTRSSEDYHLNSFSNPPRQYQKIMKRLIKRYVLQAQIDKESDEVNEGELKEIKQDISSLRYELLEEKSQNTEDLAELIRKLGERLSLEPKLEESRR
# TRPC4 potent: TRPC4 (mouse) allosteric potentiation | AID 2227 | B-score at 10 µM | HEK293 TRPC4beta/mu-opioid, DAMGO EC20, Fluo-4 Ca2+ flux; hits give high values | actives 0.42% (n = 310,000) | Q9QUQ5;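 active means B-score of calcium response area above 5 SD of library B-scores, with initial fluorescence ratio within 5 SD of library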
# TRPC6 inhibitor: inhibitors of mouse TRPC6 channel; Q61143; HEK293-TRPC6, membrane potential dye, ACh-evoked depolarization; hits give low values; B-score at 10 µM; actives 1.1% (n = 310,000); AID 2553;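 active means B-score under library mean minus 3 SD, initial fluorescence not abnormally high, positive integrated signal ratio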;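 further: B-score derived from integrated fluorescence ratio over the kinetic read; more negative B-score means stronger inhibition of depolarization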
# TRPC4 inh: inhibitors of mouse TRPC4 channel; HEK293 TRPC4beta/mu-opioid, DAMGO-evoked Fluo4 calcium flux; hits give low values; actives 0.39% (n = 300,000); AID 2247; Q9QUQ5; B-score at 10 µM;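 active means B-score over 3 SD under the library average, no early fluorescence shift, positive overall ratio signal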
#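 Assay system: Stable TRPC4beta/mu-opioid receptor HEK293 cells | Reagent: DAMGO in two steps, submaximal then maximal | Compound dosing: Single concentration per test compound | Signal: Fluo4 Ca2+ flux fluorescence | Evaluation: Per-well B score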
# Numbers stand for hits; - = inactive; . = no result given. Most compounds without a hit are left out; they make up all but 2.3% or so of the library.
SMILES,TRPC4 agonist,TRPC6 act,TRPC4 potent,TRPC6 inhibitor,TRPC4 inh
Clc1cccc(OCCOCCN2CCNCC2)c1Cl,44,-,-,-,-
Cc1ccc(C2N(c3ccc(Cl)c(Cl)c3)C(=O)C3CCCN32)o1 (stereo unspecified),122,-,15,-,-
CC(=O)NCCC(=O)N(C)CC1CCN(CCc2cccc(C(F)(F)F)c2)CC1,-,-,-,-,-
ONC(=Nc1ccccc1Cl)c1c(F)cccc1F,-,-,-,-,-
Cc1nn(C)c(C)c1S(=O)(=O)N(CC(=O)NCCCN1CC(C)CC(C)C1)c1ccc(C(C)C)cc1 (stereo unspecified),-,-,-,-,-
Cc1cccn2c(=O)c(C=O)c(N3CCCCC3)nc12,-,-,-,-,-
Cc1ccccc1NS(=O)(=O)c1ccc2[nH]cc(C(=O)NCCCN3CCOCC3)c(=O)c2c1,-,-,-,-5.97,.
COc1cc(/C=N/NC(=O)Nc2ccccc2)ccc1OC(C)=O,-,-,-,-,-
COc1cccc(C(c2nnnn2CCc2ccccc2)N2CCN(c3ccccc3)CC2)c1OC (stereo unspecified),-,-,-,-,-
Cc1cc(N2CCOCC2)nc2ccc(NC(=S)N3CCCCC3C)cc12 (stereo unspecified),-,-,-,-,-
O=C(CCNC(=O)c1ccc(Br)cc1)Nc1ccccc1N1CCCCC1,-,-,-,-,-6
O=C(COc1ccc(S(=O)(=O)N2CCCC2)cc1)NCc1ccccn1,-,-,-,-,-
COc1ccc(C2=CC(=O)C=CC2=O)cc1,91,-,-,-,-
CCN(C(=O)COC(=O)c1cc(S(=O)(=O)N(C)C)ccc1Cl)C1CCS(=O)(=O)C1 (stereo unspecified),-,-,-,-,-
CCc1nc2ccccc2n1Cc1ccccc1OC,-,-,-,-,-5
COCCC(=O)N1CCC(Oc2ccc(C(=O)N3CCC[C@H]3CO)cc2)CC1,-,-,-,-,-
Nc1nc(N2CCN(C(=O)c3ccco3)CC2)nc2ccc(Br)cc12,-,-,-,-,-
COc1ccc(C(=O)C(c2ccccc2)N2CCOCC2)cc1 (stereo unspecified),-,-,-,-,-
O=S(=O)(Nc1cccc(CCc2ccccn2)c1)c1cc(Cl)ccc1Cl,-,-,13,-,-
Nc1ccc(Br)c2c1C(=O)c1ccccc1C2=O,-,-,-,-,-
NS(=O)(=O)c1ccc(Oc2ccc(S(N)(=O)=O)cc2)cc1,-,-,96,-,-
Cc1cc(C(=O)CN2C(=O)NC3(CCCc4sccc43)C2=O)c(C)n1-c1ccc(Cl)cc1 (stereo unspecified),-,-,10,-,-
c1ccc(CN2CCN(c3nc4ccccc4s3)CC2)cc1,-,-,17,-,-
COc1ccc(NC(=O)c2c[nH]n3c(=O)cc(C4CCN(C(=O)OC(C)(C)C)CC4)nc23)cc1Cl,-,-,-,-,-7
CCCCCOc1ccc2oc(=O)c3c(c2c1)CCCN3C(=O)CN1CCCC(C(=O)OCC)C1 (stereo unspecified),-,-,33,-,-
SMILES,TRPC4 agonist,TRPC6 act,TRPC4 potent,TRPC6 inhibitor,TRPC4 inh
Cc1cc2ncn(CCOc3ccccc3C#N)c2cc1C,-,-,-,-,-
COC(=O)C1=C(C)N(Cc2ccccc2)C(=O)N[C@H]1c1cccc(C(F)(F)F)c1,-,-,10,-,-
CNS(=O)(=O)c1ccc(NC(=O)Nc2cccc(F)c2)cc1,44,-,-,-,-
O=C(CSc1ncnc2ccccc12)NCC(=O)c1ccccc1,-,-,-,-,-
COC(=O)c1sc(NC(=O)c2cc(-c3ccccc3)nc3ccccc23)c(C#N)c1C,-,-,13,-,-
CCN(CC(=O)Nc1ccccc1C(F)(F)F)C(=O)c1ccc(=O)n(Cc2ccccc2)n1,-,-,-,-,-
CCN(C(=S)NC(=O)c1ccccc1Br)C1CCCCC1,-,-,-,-,-
CNC(=S)NNC(=O)c1cccn(Cc2ccc(Cl)cc2Cl)c1=O,-,-,-,-,-
COc1ccc(NC(=O)C2CC(=O)N=C(N)S2)cc1 (stereo unspecified),-,-,-,-,-
CCCNc1nc(-c2ccccc2)c(C(=O)OCC)cc1C#N,-,-,-,-,-
COC(=O)[C@@H]1C[C@@]2(Br)c3ccccc3N(S(=O)(=O)c3ccccc3)[C@H]2N1C(=O)OC,-,-,-,-,-
CCC(C)N(C(=O)Cn1nnc2ccccc21)C(C(=O)Nc1ccc(F)cc1)c1cccc(OC)c1 (stereo unspecified),-,14,-,-,-
CN1CCN(S(=O)(=O)c2ccc(Br)c3ccccc23)CC1,-,-,49,-,-
O=C(O)c1ccc2c(c1)C1C=CCC1C(c1cc3c(cc1Br)OCO3)N2 (stereo unspecified),-,-,-,-,-7
Cc1ccc(Nc2ccc(S(=O)(=O)N3CCOCC3)cc2[N+](=O)[O-])cc1C,-,-,18,-,-
Clc1ccc(SCCn2ccnc2)cc1,63,-,-,-,-
Cc1[nH]c2ccc(Br)cc2c(=O)c1CN1CCOCC1,-,-,12,-,-
COc1ccc(C(C(=O)NCc2ccccc2)N(C(=O)c2snc(C(N)=O)c2N)c2ccccc2OC)cc1 (stereo unspecified),-,-,-,-,-
CC1CCN(Cc2c(C(=O)N/N=C/c3cc(Br)ccc3O)nnn2-c2nonc2N)CC1,-,-,-,-,-
CCOC(=O)C1CCCN(CCC(C)c2ccccc2)C1 (stereo unspecified),-,-,-,-,-
CCCCNC(=O)CCC(=O)Nc1ccc2nc(N3CCCCC3)cc(C)c2c1,-,-,-,-,-
O=c1[nH]cnc2sc3c(c12)CCN(Cc1ccccc1)C3,-,-,-,-,-
COc1ccc2ccccc2c1/C=N/NC(=O)c1cccc(Br)c1,-,-,-,-,-

# Source: PubChem BioAssay (Johns Hopkins Ion Channel Center)
